Assay outcomes (PubChem BioAssay)
Compounds with a hit are over-represented: about 3.7% of the library has one in this group of screens.
KCNK3 inh = human KCNK3 channel inhibition, primary screen. CHO-KCNK3 thallium flux, FluxOR fluorescence; hits give low values. AID 602410. O14649. 0.84% of 340,000 active. B-score at 10 µM;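 active = B-score under library mean minus 4 SD, starting fluorescence ratio at most library mean plus 5 SD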;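 also: more negative B-score means stronger inhibition of thallium flux through KCNK3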
Kir21 block = blocks the mouse Kir2.1 inward-rectifier potassium channel; B-score at 10 µM; P35561; AID 1672; HEK293-Kir2.1, FluxOR thallium flux fluorescence; hits give low values; 0.85% of 310,000 active;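 active = fluorescence ratio B-score at or below minus 3 SD of library scores, with starting-brightness B-score within 2 SD, cut at about -4.2 in these data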;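 also: channel flux triggered by added potassium and thallium sulfate stimulus; B-score of peak minus minimum fluorescence over baseline after thallium stimulus; more negative B-score means stronger Kir2.1 block with less thallium influx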
hERG rescue = shields human hERG channel from block by proarrhythmic agents. activation (rescue from dofetilide block), less the hit threshold, % at 10 µM. Q12809. 0.51% of 310,000 active. CHO-hERG, FluxOR thallium flux, dofetilide IC70 present;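 active = activation above the mean of controls blocked by dofetilide plus 5 SD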;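 also: thallium influx through hERG after potassium depolarization seen as dye fluorescence rise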
Target sequence (Q12809 whole entry, looked up): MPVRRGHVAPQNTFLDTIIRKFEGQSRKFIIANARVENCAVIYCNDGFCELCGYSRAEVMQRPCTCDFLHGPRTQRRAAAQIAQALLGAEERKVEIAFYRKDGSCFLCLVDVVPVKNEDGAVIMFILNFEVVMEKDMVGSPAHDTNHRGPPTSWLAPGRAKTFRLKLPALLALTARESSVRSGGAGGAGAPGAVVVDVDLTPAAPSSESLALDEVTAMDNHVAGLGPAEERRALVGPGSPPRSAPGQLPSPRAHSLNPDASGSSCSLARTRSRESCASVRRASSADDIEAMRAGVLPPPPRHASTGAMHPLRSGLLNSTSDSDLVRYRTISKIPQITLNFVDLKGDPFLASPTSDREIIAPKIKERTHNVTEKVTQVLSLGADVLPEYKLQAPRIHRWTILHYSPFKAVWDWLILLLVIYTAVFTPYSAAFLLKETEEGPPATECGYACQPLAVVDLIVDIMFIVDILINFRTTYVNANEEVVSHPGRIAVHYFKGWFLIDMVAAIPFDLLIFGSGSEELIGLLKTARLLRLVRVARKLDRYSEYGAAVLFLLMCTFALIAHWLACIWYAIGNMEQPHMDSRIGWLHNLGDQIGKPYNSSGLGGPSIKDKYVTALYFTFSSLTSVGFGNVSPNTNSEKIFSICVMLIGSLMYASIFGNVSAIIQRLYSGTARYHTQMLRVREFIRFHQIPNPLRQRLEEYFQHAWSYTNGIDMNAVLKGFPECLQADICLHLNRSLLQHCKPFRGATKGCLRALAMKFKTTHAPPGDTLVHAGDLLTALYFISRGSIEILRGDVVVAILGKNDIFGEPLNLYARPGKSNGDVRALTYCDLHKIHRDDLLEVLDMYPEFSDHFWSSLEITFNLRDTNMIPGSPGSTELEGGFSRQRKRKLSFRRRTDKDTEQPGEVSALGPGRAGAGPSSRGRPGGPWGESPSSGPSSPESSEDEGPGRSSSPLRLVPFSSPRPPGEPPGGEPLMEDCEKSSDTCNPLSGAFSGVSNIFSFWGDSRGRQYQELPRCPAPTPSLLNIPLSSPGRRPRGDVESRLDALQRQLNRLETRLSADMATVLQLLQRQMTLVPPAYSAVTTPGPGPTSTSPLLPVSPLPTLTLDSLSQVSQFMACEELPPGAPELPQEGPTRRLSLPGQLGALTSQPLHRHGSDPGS
KCNK9 inh = blocks the human KCNK9 two-pore domain potassium channel; 1.2% of 310,000 active; B-score at 10 µM; HEK293 KCNK9, FluxOR thallium flux fluorescence; hits give low values; Q9NPC2; AID 488922;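 active = ratio B-score over 3 SD below the library mean, with starting fluorescence within 5 SD of its mean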;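 also: negative B-score means less thallium flux so channel inhibition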
KCNQ1 block = human KCNQ1 channel inhibition | CHO-K1 KCNQ1, FluxOR thallium flux fluorescence; hits give high values | 1.3% of 310,000 active | B-score at 10 µM | P51787 | AID 2642;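 active = compounds whose thallium flux B-score, printed positive for inhibition, exceeds three library SD while starting fluorescence stays within three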;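 also: channel opened by potassium depolarization with thallium stimulus after 20 min compound exposure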
KCNQ1 pot = human KCNQ1 channel potentiation or activation; CHO-K1 KCNQ1, thallium flux FluxOR fluorescence; hits give high values; P51787; B-score at 10 µM; 0.35% of 310,000 active; AID 2648;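 active = fluorescence ratio B-score, a plate-corrected score, at least three library SD, with initial intensity B-score within 5 SD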
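assay system = CHO-K1 cells stably expressing KCNQ1 | medium = assay buffer, equal DMSO in all wells | timing = 37 °C overnight plating, 90-min dark dye load, 20-min compound pretreatment | measured by = kinetic FluxOR thallium fluorescence, 10-s 1-Hz baseline, 110-s post-stimulus read | measure = fluorescence change relative to baseline, converted to B score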
A number is an active result; - = inactive; . = not tested or not shown.

SMILES	KCNK3 inh	Kir21 block	hERG rescue	KCNK9 inh	KCNQ1 block	KCNQ1 pot
CCc1cc(C(=O)NC2CCCc3c2cnn3-c2cccc(C)c2C)n(C)n1 (stereo unspecified)	.	-	-	-	11	-
CC(Sc1ccc(Cl)cc1)C(=O)NNC(=O)c1ccco1 (stereo unspecified)	-	.	.	.	.	.
COc1ccccc1OCC(=O)n1cc(C(=O)c2cc(Cl)cc(Cl)c2O)cn1	-	-	-	-	-	-
O=C(Cc1cccc2ccccc12)N/N=C/c1ccc(Sc2cccc3cccnc23)o1	.	-	-	-9.8	-	-
Clc1cccc(-c2ccc(CNCCCN3CCOCC3)o2)c1	-	-	-	-	-	-
CC(=O)OC(C)[C@H]1CC[C@H]2[C@@H]3CC[C@H]4C[C@@H](OC(C)=O)CC[C@]4(C)C3=CC[C@]12C (stereo partly specified)	-	-	-	-	-	-
CCCN(CC(=O)Nc1ccc(F)c(F)c1F)C(=O)C1=COCCO1	-	-	-	-	-	-
O=C(Nc1ccncc1)C1CCN(S(=O)(=O)c2c(Cl)cccc2Cl)CC1	-	-	-	-7	-	-
C=CCc1cc(Cl)ccc1OCCCNCCO	-	-5.4	-	-	-	-
COC(=O)c1cc(=O)n(Cc2ccc(OC)c(OC)c2)c(=Nc2ccc(F)cc2)s1	-	-	-	-	6	-
CNCCCC1Sc2ccccc2Oc2ccccc21 (stereo unspecified)	-	-5.99	-	-	-	-
Clc1ccc(N=c2ssnc2Cl)nc1	-	-	-	-	-	-
CCN1C(=O)C(CC(=O)Nc2ccc(OC)cc2)N(CCCN2CCN(c3ccc(F)cc3)CC2)C1=S (stereo unspecified)	-	-	-	-	-	-
CC(=O)OCCn1c(C)[n+](CCOC(C)=O)c2cc(Cl)c(Cl)cc21	-	-	-	-	-	-
CN1CCN(c2ccc(NC(=O)c3ccc(Cl)cc3)cn2)CC1	-	-	7.8	-	-	-
O=C(c1ccccc1)c1ccc(OCCCCN2CCCCC2)cc1	-	-	-	-	-	-
CN(CCOc1ccc(Cl)cc1)C(=O)Cc1ccc(S(=O)(=O)N2CCOCC2)s1	-	.	.	.	.	.
Cc1ccccc1NC1=C/C(=N\S(=O)(=O)c2ccc(C(=O)O)cc2)c2ccccc2C1=O	-	-	6.1	-	-	-
CCN(c1ccccc1)S(=O)(=O)c1cccc(C(=O)N(C)CC(=O)Nc2ccc(F)c(F)c2F)c1	-	.	.	.	.	.
COc1c(CC=C(C)C)cc(C2CC(=O)c3c(O)cc(O)cc3O2)cc1CC=C(C)C (stereo unspecified)	-	-	-	-	8	-
COc1cccc(NC(=O)CSc2c3c(nc4ccccc24)CCCC3)c1	-	-5.8	-	-	-	-
CC(C)c1ccc(NC(=O)COC(=O)C2CCCCC2)cc1	-	.	.	.	.	.
CC(NC(=O)c1cccc(S(=O)(=O)N2CCN(C)CC2)c1)c1ccc(Cl)cc1Cl (stereo unspecified)	-	-	-	-	-	-
Oc1c(Cl)cc(Cl)cc1C(C#Cc1ccccc1)N1CCOCC1 (stereo unspecified)	-	-	-	-7.13	-	-
CC(=O)Nc1cccc(NC(=O)CCN2C(=O)c3ccccc3S2(=O)=O)c1	-	-	-	-	-	-
SMILES	KCNK3 inh	Kir21 block	hERG rescue	KCNK9 inh	KCNQ1 block	KCNQ1 pot
CCn1c(C(=O)NCCCN2CCc3ccccc3C2)cc2sccc21	-	-	-	-	-	-
Cc1cc(-c2nn(-c3ccccc3F)cc2CN2CCN(c3ccncc3)CC2)c(C)s1	-	-4.5	-	-	-	-
COc1ccc(C(=O)Nc2ccc3[nH]ncc3c2)cc1OC	-	-	-	-	-	-
COC(=O)c1c(NS(=O)(=O)c2ccc(C)cc2)sc2c1CCC(C)C2 (stereo unspecified)	-	.	.	.	.	.
Cc1ccc(CNC(=O)c2ccc(Cn3nc(C)c(Cl)c3C)o2)cc1	-	-9	-	-6.96	-	-
COc1ccc(F)cc1C(=O)C1CCCN(C(=O)c2ccccc2N(C)C)C1 (stereo unspecified)	-	-	-	-	-	-
